Compound activity (PubChem)
An excerpt weighted towards active compounds, which were near 3.5% of everything screened.
MrgX1 ag = agonists of human MrgX1 receptor, primary screen, HEK293 cells, Fluo-4 calcium flux; Mas-related G-protein coupled receptor member X1 (Homo sapiens), Q96LB2; Fluo-4 calcium fluorescence, agonist mode; stronger effect = higher value; B-score at 10 µM; 0.44% of 310,000 active;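 active = calcium response B-score plate-corrected fluorescence ratio at least 3 library SD, with starting fluorescence B-score inside 5 SD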
Target sequence (Q96LB2 whole entry, looked up): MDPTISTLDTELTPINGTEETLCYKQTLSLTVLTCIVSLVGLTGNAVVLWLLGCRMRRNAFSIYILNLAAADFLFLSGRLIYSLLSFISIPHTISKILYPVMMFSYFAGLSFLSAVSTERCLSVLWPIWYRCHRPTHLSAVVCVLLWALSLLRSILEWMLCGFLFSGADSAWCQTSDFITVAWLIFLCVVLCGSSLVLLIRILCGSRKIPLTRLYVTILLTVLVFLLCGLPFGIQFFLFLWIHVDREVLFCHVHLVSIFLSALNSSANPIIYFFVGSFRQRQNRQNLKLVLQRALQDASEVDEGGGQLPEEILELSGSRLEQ
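System – MrgX1-expressing HEK293 cells · Incubation – cells plated overnight, dye loaded 0.5 h 37 °C, 0.5 h room temperature · Technique – kinetic Fluo-4 NW fluorescence of intracellular calcium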
MrgX1 allo act = positive allosteric modulators of MrgX1, primary screen, HEK293 cells, Fluo-4 calcium flux; Mas-related G-protein coupled receptor member X1 (Homo sapiens), Q96LB2; B-score at 10 µM; FDSS; stronger effect = higher value; 0.63% of 310,000 active; AID 588675, 2011;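 active = plate-corrected calcium response at least 3 library SD above typical, normal starting fluorescence, not activating the receptor alone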;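 also: compound read alongside a low EC10 to EC30 dose of BAM8-22 agonist; peak minus trough fluorescence over baseline measured at the second addition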
RGS4 block = RGS4 inhibitors, primary screen, cell-based, HEK293 M3R inducible RGS4, calcium flux; Fluo-4 calcium flux; stronger effect = higher value; triggered by carbachol at its EC20; Regulator of G-protein signaling 4 (Homo sapiens), P49798; B-score at 10 µM; 0.45% of 310,000 active;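 active = B-score, a plate-corrected calcium signal, over three deviations above library mean, with baseline fluorescence within five deviations of library mean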;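 also: RGS4 expression induced by doxycycline in cells with stable M3 receptor; B-score is computed from the integrated fluorescence ratio over baseline after carbachol; higher B-score means a larger calcium signal and so more RGS4 inhibition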
Target sequence (P49798 whole entry, looked up): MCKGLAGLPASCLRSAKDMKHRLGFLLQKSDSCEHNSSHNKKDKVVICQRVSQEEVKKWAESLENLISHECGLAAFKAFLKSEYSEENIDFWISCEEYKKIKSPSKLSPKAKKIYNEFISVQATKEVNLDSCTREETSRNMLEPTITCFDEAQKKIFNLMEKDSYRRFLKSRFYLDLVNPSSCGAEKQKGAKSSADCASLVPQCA
MrgX1 antagonist = antagonists of human MrgX1 receptor, primary screen, HEK293 cells, Fluo-4 calcium flux. B-score at 10 µM. 1.3% of 310,000 active. AID 588676, 2011. BAM8-22 antagonism; stronger effect = lower value. Mas-related G-protein coupled receptor member X1 (Homo sapiens), Q96LB2;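 active = calcium-response B-score plate-corrected more than 3 library SD below zero, starting fluorescence within 5 deviations, no agonist response on first addition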;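 also: peak minus trough fluorescence over baseline after final BAM8-22 challenge near maximal dose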
RGS4 act = RGS4 potentiators or activators, primary screen, cell-based, HEK293 M3R inducible RGS4, calcium flux; carbachol calcium flux Fluo4; stronger effect = lower value; B-score at 10 µM; 0.92% of 310,000 active;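 active = B-score of the integrated calcium signal more than 4 SD below the library mean, with starting fluorescence not abnormally high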;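 also: negative B-score means reduced calcium response which marks RGS4 activation or potentiation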
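Reagent: ECmax carbachol challenge; Test system: M3R-expressing HEK293 line, RGS4 induced by doxycycline; Schedule: overnight RGS4 induction, 30 min dye load 37 °C, 20 min compound RT; Detection: calcium dye Fluo4 fluorescence; Read-out: Agonist-evoked peak-minus-minimum fluorescence over baseline, integrated ratio, B score.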
RGS4 block valid = enhanced carbachol calcium response, M3R/RGS4 cells, RGS4 inhibitor project, cell-based, validation screen, HEK293 M3R/RGS4, calcium flux | shares compounds with RGS4 block | carbachol calcium Fluo-4 fluorescence; carbachol added at its EC20; 0 = buffer wells, 100 = carbachol control | calcium response, % at 10 µM | 65% of 1,700 active | AID 492999, 2010;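 active = duplicate-averaged calcium response above the buffer-only control mean plus 5 SD of those controls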;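 also: integrated fluorescence ratio F max minus min over baseline F0; higher response in RGS4-induced cells means RGS4 inhibition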
M3R Ca ctr = carbachol calcium response in non-induced M3R cells, confirmation, counter-screen for RGS4 inhibitor project, cell-based, HEK293 M3R. shares compounds with RGS4 block. carbachol calcium Fluo-4; submaximal (EC20) carbachol stimulus; buffer wells 0%, carbachol control wells 100%. activity (percent), % at 10 µM. 20% of 1,900 active. AID 493000, 2010; call rule not given here;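 also: RGS4 induction absent so cells express M3R without RGS4; higher means more calcium signal and flags a non-specific hit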
RGS4 inh ctr2 = signal in non-induced cells without carbachol, RGS4 inhibitor counter-screen; shares compounds with RGS4 block; HEK293 M3R/RGS4 non-induced, Fluo-4 calcium, no carbachol; normalised: buffer wells 0%, carbachol wells 100%; calcium response (agonist-mode artifact), % at 10 µM; 22% of 1,900 active; AID 493001;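 active = duplicate-averaged calcium rise in uninduced cells above buffer wells' mean plus 5 SD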
* hit, by the source's call; i = inactive; . = no result given.

SMILES	MrgX1 ag	MrgX1 allo act	RGS4 block	MrgX1 antagonist	RGS4 act	RGS4 block valid	M3R Ca ctr	RGS4 inh ctr2
COc1cc(/C=C2\S/C(=N/S(=O)(=O)c3ccc(C)cc3)NC2=O)c([N+](=O)[O-])cc1OC	i	i	i	i	i	i	38%*	i
CCCCNC(=O)C(c1ccc(OCC(=O)OC)c(C(=O)OC)c1)N(CCc1c[nH]c2ccccc12)C(=O)CCCCCN1C(=O)NC(c2ccc(-c3ccccc3)cc2)C(C(=O)OCc2ccccc2)=C1C (configuration not stated)	.	.	i	.	i	.	.	.
Oc1nc(Nc2ccc(Cl)cc2Cl)sc1/C=C1\C=Nc2ccccc21	i	i	5.7*	i	i	10%*	i	20%*
COc1ccc(C(=O)/C(=C\c2ccco2)N2C=CC=CC2=C(C#N)C#N)cc1	i	i	25*	i	i	37%*	i	20%*
S=C1NC[C@H](Cc2ccccc2)N1CCCCC1CCCCC1	i	i	i	i	i	i	i	i
O=C(/C=C/c1ccc(Cl)cc1)c1ccc([N+](=O)[O-])o1	i	i	7.9*	i	i	8.5%*	i	i
O=[N+]([O-])/C=C/c1cn(Cc2ccc(F)cc2)c2ccccc12	i	7.4*	6*	i	i	42%*	i	68%*
CCOC(=O)[C@@H]1[C@H]2COc3cc(OC)ccc3[C@H]2N2C(=O)N(c3ccc(C(F)(F)F)cc3)C(=O)[C@@]12C	i	i	i	i	i	.	.	.
Cc1cccc(N/N=C(\C(N)=O)C2=NC(C)(C)Cc3ccccc32)c1	i	13*	i	i	i	.	i	i
COc1cccc(-c2ccc(NC(=O)C3CCCN(Cc4cnn(C)c4C)C3)cc2)c1 (configuration not stated)	i	i	i	i	i	.	.	.
Cc1ccc(S(=O)(=O)/N=C2/NC(=O)/C(=C/c3ccccc3)S2)cc1	i	i	i	i	i	i	i	i
CCSc1nc2ccccc2n1C(=O)/C=C\c1ccc(OC)c(OC)c1	i	i	14*	i	i	22%*	76%*	7.5%*
CC(=O)NC(=S)Nc1ccc(S(=O)(=O)N(C)Cc2ccccc2)cc1	i	i	i	i	i	.	.	.
COc1ccc(NC(=O)/C(C#N)=C/c2ccc(Sc3nncn3C)c([N+](=O)[O-])c2)cc1	i	i	6.8*	i	i	18%*	i	i
CC(C)(C)c1nn(-c2ccccc2)c2nc(Cl)c(C=O)cc12	i	i	5*	i	i	13%*	30%*	i
O=C(COC(=O)Cc1c(Cl)cccc1Cl)NCCC1=CCCCC1	i	i	i	i	i	.	.	.
CC(Oc1ccc(Br)cc1)C(=O)NNC(=O)CCN1CCN(c2ccccc2)CC1 (configuration not stated)	i	i	i	i	i	.	.	.
Fc1ccccc1N1CCN(c2cnc3ccccc3n2)CC1	i	i	i	i	i	.	.	.
COc1ccccc1CC(NC(C)=O)C(=O)NC1CCN(S(=O)(=O)c2ccccc2)CC1 (configuration not stated)	.	.	5.7*	.	i	i	i	i
CC(=O)c1ccc(N2CCN(C(C)C(=O)NC3CCCc4ccccc43)CC2)cc1 (configuration not stated)	i	i	i	i	i	.	.	.
Cc1ccc(O)c(-c2cc(-c3ccccc3[N+](=O)[O-])[nH]n2)c1	i	i	8.6*	i	i	12%*	i	18%*
O=C(CC1C(=O)NCCN1C(=O)Nc1ccccc1)Nc1ccc(F)cc1 (configuration not stated)	i	i	i	i	i	.	i	i
O=C(C[n+]1cc(-c2ccc(Cl)cc2)n2c1CCCCC2)c1ccccc1	i	i	i	i	i	.	.	.
COc1ccc(Nc2nc(N3CCCCC3)nc(N3CCCCC3)n2)c(OC)c1	i	i	5.5*	i	i	9.0%*	i	i
Cc1c(C(=O)C(=O)N2c3ccccc3CC2C)c2ccccc2n1C (configuration not stated)	i	i	i	i	i	.	.	.
SMILES	MrgX1 ag	MrgX1 allo act	RGS4 block	MrgX1 antagonist	RGS4 act	RGS4 block valid	M3R Ca ctr	RGS4 inh ctr2
Cc1cc(C)cc(-n2c3nc4ccccc4nc3c3c(=O)n(Cc4ccco4)cnc32)c1	i	i	5.9*	i	i	12%*	i	15%*
Cc1ccc(C(=O)N2CCCC(N3CCN(c4ccccc4C)CC3)C2)c(=O)[nH]1 (configuration not stated)	i	i	i	i	i	.	.	.
COCCN(C(=O)CSc1nc(N)cc(=O)[nH]1)c1c(N)n(Cc2ccccc2)c(=O)[nH]c1=O	i	i	i	i	i	.	.	.
Nc1nc(Nc2ccc(Cl)cc2)nc2ccccc12	i	i	22*	i	i	i	i	i
Cc1csc(NC(=O)CCCC(=O)O)c1-c1nc2ccccc2s1	i	i	6.2*	i	i	32%*	48%*	i
COc1ccccc1NC(=O)COn1nnc2ccc(S(=O)(=O)N3CCOCC3)cc21	i	i	i	i	i	.	.	.
CCCC1=[N+](CC(=O)c2ccc(Br)cc2)CCn2cccc21	i	i	i	i	i	.	.	.
Nc1c(C(=O)Nc2ccc(Br)cc2)sc2nc(-c3ccco3)ccc12	i	i	i	i	i	.	.	.
O=C(CN(Cc1ccc(Cl)c(Cl)c1)S(=O)(=O)c1ccccc1)N/N=C\c1ccc2c(c1)OCO2	i	i	6.7*	i	i	18%*	i	i
CCn1nc(NS(=O)(=O)c2ccc([N+](=O)[O-])cc2)c2cc3cccc(C)c3nc21	i	i	17*	i	i	22%*	37%*	i
